# Experimental data taken from ChEMBL document CHEMBL3632592, “Identification of Highly Promising Antioxidants/Neuroprotectants Based on Nucleoside 5'-Phosphorothioate Scaffold. Synthesis, Activity, and Mechanisms of Action” (J Med Chem, 2015).
# Activity calls are given as the source filed them. The rule behind the calls is not given here.
# What was measured:
# [1] = Antioxidant activity assessed as inhibition of Fe2+-induced DMPO-OH adduct formation from H2O2 preincubated for 30 secs followed by DMPO/H2O2 addition measured after 150 secs by ESR analysis; assay type: physicochemical
# Method in brief: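 Fenton/ESR spin trapping: 1 mM ammonium iron(II) sulfate was added to 5–500 µM compound, then Tris buffer pH 7.4 (final pH 7.2–7.4). After 30 s, 100 mM DMPO and 100 mM H2O2 were added (stock concentrations). The ESR spectrum was recorded 150 s after H2O2, at room temperature. DMPO-OH adduct expressed as % of control containing FeSO4, H2O2 and DMPO only.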
# [2] = Antioxidant activity assessed as ABTS radical scavenging activity after 7 mins; assay type: physicochemical
# Method in brief: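 ABTS radical cation made from 7 mM ABTS with 2.45 mM persulfate (final), kept in the dark at room temperature 12–16 h. It was then diluted in water pH 7.4 to A734 0.80 and mixed with compound or Trolox standard (final 0–60 µM). A734 was read at 7 min. Percent inhibition plotted against concentration; at least three runs, in triplicate.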
# [3] = Metal chelating activity assessed as inhibition of Fe2+-ferrozine complex formation after 10 mins; assay type: physicochemical
# Method in brief: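 Competitive ferrozine assay. FeSO4 (final 10 µM) and ferrozine (final 20 µM) are mixed with nucleotide in DDW at final 25–200 µM and agitated 10 min at room temperature. Absorbance of the Fe(II)-ferrozine complex is read at 562 nm with and without compound, and inhibition of complex formation is calculated. Three experiments, mean ± S.D.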
# [4] = target: P2Y purinoceptor 1 (Homo sapiens, UniProt P47900); assay: Agonist activity at GFP-tagged human P2Y1R transfected in human 1321N1 cells assessed as increase in intracellular Ca2+ level by fura 2/AM probe-based fluorescence assay; assay type: functional, cell-based
# [5] = target: T1, P2Y purinoceptor 11 (Homo sapiens, UniProt Q96G91); assay: Agonist activity at GFP-tagged human P2Y11R transfected in human 1321N1 cells assessed as increase in intracellular Ca2+ level by fura 2/AM probe-based fluorescence assay; assay type: functional, cell-based
# T1 sequence (Q96G91 whole entry): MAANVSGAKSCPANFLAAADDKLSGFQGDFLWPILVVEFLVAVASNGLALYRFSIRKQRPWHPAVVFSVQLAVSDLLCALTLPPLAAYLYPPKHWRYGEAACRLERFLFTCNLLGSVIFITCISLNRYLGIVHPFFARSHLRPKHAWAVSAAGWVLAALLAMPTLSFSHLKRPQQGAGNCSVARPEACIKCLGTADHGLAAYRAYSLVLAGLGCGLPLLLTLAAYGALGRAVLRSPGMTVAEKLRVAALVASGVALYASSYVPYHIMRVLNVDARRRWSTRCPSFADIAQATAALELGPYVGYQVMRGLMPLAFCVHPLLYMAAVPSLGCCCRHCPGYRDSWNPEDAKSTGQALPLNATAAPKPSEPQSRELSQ
# [6] = test system: PC-12; assay: cells; details: Rattus norvegicus, PC-12, 1 h
# [7] = Half life in human serum at 37 degC by HPLC analysis; assay type: ADME, cell-free
# Method in brief: (§1)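 Nucleotides were incubated in human blood serum or RPMI-1640 at 37 °C for 0.5–24 h. Hydrolysis was followed by the change in HPLC peak integration of each analogue over time, and half-life was derived from this.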
# [8] = Half life of the compound in RPMI-1640 medium at 37 degC by HPLC analysis; assay type: ADME; method in brief: as §1
# [9] = test system: PC-12
# [10] = Metal chelating activity assessed as inhibition of Fe2+-ferrozine complex formation at 80 uM after 10 mins relative to control; assay type: physicochemical
# Method in brief: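 FeSO4 (final 10 µM) was mixed with ferrozine (final 20 µM) and nucleotide (final 25–200 µM) in water and agitated 10 min at room temperature. Fe(II)-ferrozine complex absorbance at 562 nm, measured with versus without compound. Mean of three experiments.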
# [11] = Antioxidant activity in human NTERA2 cells assessed as inhibition of Fe2+-induced reactive oxygen species formation at 0.2 uM after 1 hr by DCFH-DA dye-based fluorometric analysis relative to control; assay type: functional; details: NTERA2, 1 h
# [12] = target: T2, eNPP1 (ectonucleotide pyrophosphatase/phosphodiesterase family member 1) (Homo sapiens, UniProt P22413); assay: (§2) Drug metabolism assessed as human eNPP1-mediated compound hydrolysis at 4 mM after 2 hrs by reverse-phase HPLC analysis relative to ATP; assay type: ADME; details: human eNPP1 enzyme, read-out: Drug metabolism
# T2 sequence (P22413 whole entry): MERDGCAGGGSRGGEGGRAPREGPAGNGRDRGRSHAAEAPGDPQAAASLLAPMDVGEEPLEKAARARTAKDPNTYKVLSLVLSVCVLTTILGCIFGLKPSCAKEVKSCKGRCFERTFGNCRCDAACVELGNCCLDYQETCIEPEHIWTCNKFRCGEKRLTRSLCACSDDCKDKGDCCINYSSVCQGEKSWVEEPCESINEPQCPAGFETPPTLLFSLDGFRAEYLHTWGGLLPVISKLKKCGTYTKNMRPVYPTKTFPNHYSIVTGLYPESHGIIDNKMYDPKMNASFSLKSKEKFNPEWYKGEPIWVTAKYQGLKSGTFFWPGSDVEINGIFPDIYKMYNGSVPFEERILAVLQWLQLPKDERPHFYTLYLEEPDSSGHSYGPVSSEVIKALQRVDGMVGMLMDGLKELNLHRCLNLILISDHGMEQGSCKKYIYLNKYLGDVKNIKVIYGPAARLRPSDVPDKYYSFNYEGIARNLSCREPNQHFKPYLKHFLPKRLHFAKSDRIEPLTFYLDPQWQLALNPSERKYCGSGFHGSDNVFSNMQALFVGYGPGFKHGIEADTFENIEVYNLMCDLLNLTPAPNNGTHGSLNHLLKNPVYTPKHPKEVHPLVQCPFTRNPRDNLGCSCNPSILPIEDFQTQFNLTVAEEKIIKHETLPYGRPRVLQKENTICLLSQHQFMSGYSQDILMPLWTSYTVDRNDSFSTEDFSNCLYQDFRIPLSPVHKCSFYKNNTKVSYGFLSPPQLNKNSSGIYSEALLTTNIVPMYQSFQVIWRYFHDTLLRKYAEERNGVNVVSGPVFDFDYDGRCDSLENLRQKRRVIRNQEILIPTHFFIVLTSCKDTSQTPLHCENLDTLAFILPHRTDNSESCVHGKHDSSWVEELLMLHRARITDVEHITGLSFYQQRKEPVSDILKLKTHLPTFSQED
# Method in brief: (§3)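 Human eNPP1 extract (19 µg) was preincubated 3 min at 37 °C in 1 mM CaCl2, 200 mM NaCl, 10 mM KCl, 100 mM Tris pH 8.5, then reaction started with compound (4 mM stock). Stopped after 2 h with ice-cold 1 M perchloric acid, neutralised with KOH, and analysed by RP-HPLC (90% 100 mM TEAA pH 7/10% CH3CN). Degradation from the monophosphate peak after subtracting the acid-only control.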
# [13] = Neuroprotective activity against Fe2+-induced oxidative damage in rat primary cortical neurons assessed as cell viability after 24 hrs by MTT assay; assay type: functional, cell-based; details: Cerebral cortex neuron
# Method in brief: (§4)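 Rat (1-day-old) cortical neurons were grown serum-free in DMEM/F12 with B-27 on poly-ornithine, treated with Ara-C and cultured 5 d. Cells were pretreated with nucleotide (0.01–25 µM), then exposed to FeSO4 3 µM final for 24 h. MTT 1 mg/mL was added for 2 h at 37 °C, formazan dissolved in DMSO, A550 read. Viability given as % of vehicle control; three independent experiments in triplicate.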
# [14] = test system: PC-12; assay: Antioxidant activity in rat PC12 cells assessed as inhibition of Fe2+-induced reactive oxygen species formation at 0.01 to 25 uM after 1 hr by DCFH-DA dye-based fluorometric analysis in presence of P2Y12R antagonist 2-MeS-AMP; assay type: functional, cell-based
# Method in brief: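 PC12 cells (DMEM, seeded 24 h) were preincubated 20 min with 50 µM P2Y12 antagonist 2-MeS-AMP. They were then loaded with DCFH-DA, given test compound at 0.01–25 µM, and oxidised with FeSO4 (final 0.16 µM). DCF fluorescence 485/530 nm over 1 h at 37 °C. ROS inhibition compared with no-antagonist control; three independent experiments in triplicate.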
# [15] = test system: NTERA2; assay: Antioxidant activity in human NTERA2 cells assessed as inhibition of Fe2+-induced reactive oxygen species formation at 0.01 to 25 uM after 1 hr by DCFH-DA dye-based fluorometric analysis in presence of P2Y1R antagonist MRS2179; assay type: functional, cell-based
# Method in brief: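 Ntera-2 cells (DMEM, seeded 24 h) were preincubated 20 min with 40 µM P2Y1 antagonist MRS2179. They were then loaded with DCFH-DA and treated with compound at 0.01–25 µM, with oxidation started by FeSO4 (final 0.16 µM). DCF fluorescence 485/530 nm, 1 h at 37 °C. Three independent experiments in triplicate.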
# [16] = test system: Cerebral cortex neuron; assay: Neuroprotective activity against Fe2+-induced morphological changes in rat primary cortical neurons at 0.2 to 100 uM after 24 hrs by light microscopic analysis; assay type: functional, cell-based
# Method in brief: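 Primary rat cortical neurons were exposed to 3 µM FeSO4 for 24 h, with compound at 0.2, 5 and 100 µM. Morphology (cell number, extensions, cytoskeleton) was examined by light microscopy at 100×.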
# [17] = target: T3, Ectonucleotide pyrophosphatase/phosphodiesterase family member 1 (Homo sapiens, UniProt P22413); assay: as §2; assay type: ADME; details: 2 h, 4000 µM; method in brief: as §3
# T3 sequence (P22413 whole entry): T2 sequence (P22413 whole entry)
# [18] = test system: Cerebral cortex neuron; assay: Neuroprotective activity against Fe2+-induced oxidative damage in rat primary cortical neurons assessed as cell viability at 0.01 to 25 uM after 24 hrs by MTT assay; assay type: functional, cell-based; method in brief: as §4
# Sequence of P2Y purinoceptor 1 (P47900 whole entry): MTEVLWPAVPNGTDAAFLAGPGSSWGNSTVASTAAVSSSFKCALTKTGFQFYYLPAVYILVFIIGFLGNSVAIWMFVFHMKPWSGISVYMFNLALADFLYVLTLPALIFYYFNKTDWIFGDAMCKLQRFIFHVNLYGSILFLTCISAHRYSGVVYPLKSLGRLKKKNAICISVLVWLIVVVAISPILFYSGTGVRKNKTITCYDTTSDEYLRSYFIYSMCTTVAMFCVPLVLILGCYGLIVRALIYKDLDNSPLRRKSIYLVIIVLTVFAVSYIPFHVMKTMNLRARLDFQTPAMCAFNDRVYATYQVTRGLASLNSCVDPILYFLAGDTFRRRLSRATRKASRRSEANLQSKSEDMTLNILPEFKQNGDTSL
Compound,IC50 [1],IC50 [2],EC50 [4],EC50 [5],IC50 [6],also measured
Nc1ncnc2c1ncn2[C@@H]1O[C@H](COP(=O)(O)OP(=O)(O)S)[C@@H](O)[C@H]1O (stereo not given in full),19 µM,15 µM,1.27 µM,32.7 µM,20 µM,IC50 [3]: 85 µM
CSc1nc(N)c2ncn([C@@H]3O[C@H](COP(=O)(O)OP(=O)(O)S)[C@@H](O)[C@H]3O)c2n1 (stereo not given in full),21 µM,15 µM,0.037 µM,0.9 µM,12 µM,
Nc1nc(Cl)nc2c1ncn2[C@@H]1O[C@H](COP(=O)(O)OP(=O)(O)S)[C@@H](O)[C@H]1O (stereo not given in full),21 µM,13 µM,0.09 µM,1 µM,5 µM,
Nc1ncnc2c1ncn2[C@@H]1O[C@H](COP(=O)(S)OP(=O)(O)O)[C@@H](O)[C@H]1O (stereo in doubt; 6A),31 µM,20 µM,0.08 µM,4.5 µM,38 µM,half-life [7]: 14.5 h; half-life [8]: 14.5 h
Nc1ncnc2c1ncn2[C@@H]1O[C@H](COP(=O)(S)OP(=O)(O)O)[C@@H](O)[C@H]1O (stereo in doubt; 6B),36 µM,22 µM,0.13 µM,8.7 µM,,IC50 [9]: 39 µM
CSc1nc(N)c2ncn([C@@H]3O[C@H](COP(=O)(S)OP(=O)(O)O)[C@@H](O)[C@H]3O)c2n1 (stereo in doubt; 7A) [listing 1 of 2 here],37 µM,12.5 µM,0.0026 µM,3.2 µM,,"inhibition (INH) [10]: 50%; inhibition at 0.2 µM [11]: 50%; metabolised at 2 h, 4000 µM [12]: 36.6%; half-life [7]: 15 h; half-life [8]: 15 h; EC50 [13]: 0.04 µM; IC50 [9]: 0.08 µM"
CSc1nc(N)c2ncn([C@@H]3O[C@H](COP(=O)(S)OP(=O)(O)O)[C@@H](O)[C@H]3O)c2n1 (stereo in doubt; 7A) [listing 2 of 2 here],,,,,,inhibition [14]: inactive; inhibition [15]: inactive; Activity [16]: Active
CSc1nc(N)c2ncn([C@@H]3O[C@H](COP(=O)(S)OP(=O)(O)O)[C@@H](O)[C@H]3O)c2n1 (stereo in doubt; 7B) [listing 1 of 2 here],38 µM,12 µM,0.017 µM,1 µM,,Drug metabolism [17]: 23.7%; IC50 [9]: 0.6 µM
CSc1nc(N)c2ncn([C@@H]3O[C@H](COP(=O)(S)OP(=O)(O)O)[C@@H](O)[C@H]3O)c2n1 (stereo in doubt; 7B) [listing 2 of 2 here],,,,,,Activity [18]: Active
Nc1nc(Cl)nc2c1ncn2[C@@H]1O[C@H](COP(=O)(S)OP(=O)(O)O)[C@@H](O)[C@H]1O (stereo in doubt; 8A),36 µM,11 µM,0.03 µM,1.4 µM,0.2 µM,
Nc1nc(Cl)nc2c1ncn2[C@@H]1O[C@H](COP(=O)(S)OP(=O)(O)O)[C@@H](O)[C@H]1O (stereo in doubt; 8B),39 µM,12 µM,1.5 µM,0.5 µM,,IC50 [9]: 0.11 µM
Nc1nc(Cl)nc2c1ncn2[C@@H]1O[C@H](COP(=O)(S)OP(=O)(O)OP(=O)(O)O)[C@@H](O)[C@H]1O (stereo in doubt; 9A),37 µM,25 µM,0.73 µM,9.1 µM,106 µM,
Nc1nc(Cl)nc2c1ncn2[C@@H]1O[C@H](COP(=O)(S)OP(=O)(O)OP(=O)(O)O)[C@@H](O)[C@H]1O (stereo in doubt; 9B),27 µM,24 µM,0.88 µM,1.1 µM,,IC50 [9]: 100 µM
Nc1ncnc2c1ncn2[C@@H]1O[C@H](COP(=O)(O)OP(=O)(O)OP(=O)(O)O)[C@@H](O)[C@H]1O [ADENOSINE TRIPHOSPHATE],,60 µM,,,,
O=C(O)CC(O)(CC(=O)O)C(=O)O [CITRIC ACID],,,,,,IC50 [3]: 300 µM
O=C(O)CN(CCN(CC(=O)O)CC(=O)O)CC(=O)O [EDETIC ACID],54 µM,,,,,
O=C(O)CN(CCN(CC(=O)O)CC(=O)O)CCN(CC(=O)O)CC(=O)O [PENTETIC ACID],,,,,,IC50 [3]: 90 µM
Cc1c(C)c2c(c(C)c1O)CCC(C)(C(=O)O)O2 (stereo not given) [TROLOX],,18 µM,,,,IC50 [3]: 150 µM
